Test [1] deals with T1, lipoxygenase (LOX) (linoleate:oxygen oxidoreductase, EC 1.13.11.12) (Glycine max, UniProt P08170).
T1 sequence (P08170 1-839): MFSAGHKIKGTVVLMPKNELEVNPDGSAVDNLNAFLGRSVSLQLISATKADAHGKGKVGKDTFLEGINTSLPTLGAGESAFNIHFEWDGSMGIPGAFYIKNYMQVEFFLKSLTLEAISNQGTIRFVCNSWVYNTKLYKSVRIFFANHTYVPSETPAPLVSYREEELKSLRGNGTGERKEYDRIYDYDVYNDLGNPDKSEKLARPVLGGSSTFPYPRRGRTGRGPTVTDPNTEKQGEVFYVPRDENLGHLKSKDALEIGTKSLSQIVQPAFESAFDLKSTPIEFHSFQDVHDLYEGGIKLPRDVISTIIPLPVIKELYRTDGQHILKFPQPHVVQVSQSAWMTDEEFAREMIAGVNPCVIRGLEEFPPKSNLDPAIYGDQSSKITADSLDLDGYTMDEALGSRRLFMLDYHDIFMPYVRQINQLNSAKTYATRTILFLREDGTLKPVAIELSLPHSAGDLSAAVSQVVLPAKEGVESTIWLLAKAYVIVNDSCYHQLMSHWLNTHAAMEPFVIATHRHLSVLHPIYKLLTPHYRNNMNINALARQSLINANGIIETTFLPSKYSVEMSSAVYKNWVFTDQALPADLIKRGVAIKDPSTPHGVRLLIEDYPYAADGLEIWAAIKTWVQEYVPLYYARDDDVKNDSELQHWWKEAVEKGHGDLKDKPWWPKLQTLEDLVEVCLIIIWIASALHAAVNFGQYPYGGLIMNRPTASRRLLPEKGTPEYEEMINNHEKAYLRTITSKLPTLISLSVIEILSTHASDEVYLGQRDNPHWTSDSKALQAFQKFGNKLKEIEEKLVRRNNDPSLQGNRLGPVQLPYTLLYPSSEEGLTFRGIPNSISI
The experiment in a line: Lipoxygenase. Format: biochemical, Glycine max (soybean). The settings on record: soybean LOX, linoleic acid substrate, 25 °C; mean ± SD.

Test [2] can be described thus: ABTS radical cation bleaching assay. The note with it: TEAC units; X = EO or compound. The gist of the method: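 ABTS radical cation (ABTS•+) bleaching by essential oils and their individual components, run in triplicate by a published method. Results are given as mean ± SD, compared by ANOVA with Tukey's HSD (p < 0.05).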
Test [3] is described as follows: DPPH radical scavenging capacity. The note with it: TEAC units; X = EO or compound. The gist of the method: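 DPPH radical scavenging by essential oils and individual components, by a published method, in triplicate. Values are expressed as μmol TE/mL EO and given as mean ± SD, with ANOVA/Tukey's HSD at p < 0.05.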
In general terms: DPPH is a stable violet radical that fades when it is reduced.

Another test can be described thus: Reducing power. The note with it: AAE units; X = EO or compound. The gist of the method: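 Reduction of potassium ferricyanide by the oils and individual components, by a published method, in triplicate. Results are reported as ascorbic acid equivalents per volume of EO, mean ± SD, with ANOVA/Tukey's HSD (p < 0.05).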
The next test can be described thus: Chelating power. The settings on record: for ChP: EDTAE units, X = EO or compound. The gist of the method:
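Ferrous ion chelation by essential oils and their major components, by a published method, in triplicate. Results are expressed as EDTA equivalents per volume of EO, mean ± SD, with ANOVA/Tukey's HSD (p < 0.05).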

A short description of test [4]: Oxygen radical absorption capacity. The settings on record: TEAC units; X = EO or compound. The gist of the method: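 Peroxyl radical (ROO) scavenging by the oils and individual components, following a published ORAC method, in triplicate. Data are mean ± SD, with significance by ANOVA/Tukey's HSD (p < 0.05).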
The nature of test [5]: Thiobarbituric acid reactive substances. The settings on record: BHTE units; X = EO or compound. The gist of the method:
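TBARS formation by oxidation measured in soybean lecithin homogenate as lipid-rich medium, by a published method, in triplicate. Values are expressed as μmol BHTE/mL EO, mean ± SD, with ANOVA/Tukey's HSD (p < 0.05).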

The structures appear in SMILES notation.

In the case of `CC(=O)OC1CC2CCC1(C)C2(C)C` (stereo not drawn) [bornyl acetate], the “LOX inhibitory activity, IC50 of main commercially available compounds” value (from here on “LOX inhibitory activity, IC50”) in test [1] was 75 ± 3 μL (Compound)/L. Also, the ABTS result in test [2] is recorded as “N/D (Activity lower than 0.05 units at a maximum assay concentration of 100 mM)”. The DPPH result in test [3] is “N/D (Activity lower than 0.05 units at a maximum assay concentration of 100 mM)”. Moreover, the RdP result in the test “Reducing power” is on record as “N/D (Activity lower than 0.05 units at a maximum assay concentration of 100 mM)”. Moreover, the ChP in the test “Chelating power” is 0.1 ± 0.0 μmol EDTAE/mL X. For the same compound, the ORAC entry in test [4] was “N/D (Activity lower than 0.05 units at a maximum assay concentration of 100 mM)”. For the same compound, the TBARS entry in test [5] is given as “N/D (Activity lower than 0.05 units at a maximum assay concentration of 100 mM)”.

As for `CC12CCC(CC1=O)C2(C)C` (stereo not drawn) [camphor], the “LOX inhibitory activity, IC50” value in test [1] is 422 ± 13 μL (Compound)/L. In addition, the ABTS entry in test [2] is reported as “N/D (Activity lower than 0.05 units at a maximum assay concentration of 100 mM)”. For the same compound, the DPPH entry in test [3] is on record as “N/D (Activity lower than 0.05 units at a maximum assay concentration of 100 mM)”. Also, in the test “Reducing power”, the RdP result is on record as “N/D (Activity lower than 0.05 units at a maximum assay concentration of 100 mM)”. Moreover, in the test “Chelating power”, the ChP entry is recorded as “N/D (Activity lower than 0.05 units at a maximum assay concentration of 100 mM)”. Also, in test [4], the ORAC result is “N/D (Activity lower than 0.05 units at a maximum assay concentration of 100 mM)”. Besides, in test [5], the TBARS entry is on record as “N/D (Activity lower than 0.05 units at a maximum assay concentration of 100 mM)”.

As to `C=C(C)[C@H]1CC=C(C)CC1` [limonene], the “LOX inhibitory activity, IC50” value in test [1] is on record as 58 ± 5 μL (Compound)/L. For the same compound, in test [2], the ABTS is listed as 3.6 ± 0.2 μmol TE/mL X. Also, the DPPH entry in test [3] was “N/D (Activity lower than 0.05 units at a maximum assay concentration of 100 mM)”. The RdP entry in “Reducing power” is on record as “N/D (Activity lower than 0.05 units at a maximum assay concentration of 100 mM)”. In addition, in the test “Chelating power”, the ChP came out at 36.7 ± 2.3 μmol EDTAE/mL X. In test [4], the ORAC was determined as 0.8 ± 0.1 μmol TE/μL X. Further, the TBARS result in test [5] was “N/D (Activity lower than 0.05 units at a maximum assay concentration of 100 mM)”.

For `C=CC(C)(O)CCC=C(C)C` (stereo not drawn) [linalool], the “LOX inhibitory activity, IC50” value in test [1] was 599 ± 8 μL (Compound)/L. This compound had an ABTS in test [2] of 0.4 ± 0.0 μmol TE/mL X. In addition, the DPPH entry in test [3] is “N/D (Activity lower than 0.05 units at a maximum assay concentration of 100 mM)”. In addition, the RdP result in “Reducing power” is “N/D (Activity lower than 0.05 units at a maximum assay concentration of 100 mM)”. In the test “Chelating power”, the “Chelating power (ChP), result in words” value was “high ChP” and the ChP turned out to be 541.6 ± 32.7 μmol EDTAE/mL X. Besides, the ORAC in test [4] came to 1.9 ± 0.1 μmol TE/μL X. Besides, the TBARS entry in test [5] is given as “N/D (Activity lower than 0.05 units at a maximum assay concentration of 100 mM)”.

Consider `Cc1ccc(C(C)C)cc1` [p-cymene], for which, in test [1], the “LOX inhibitory activity, IC50” value is reported as 79 ± 5 μL (Compound)/L. For the same compound, the ABTS in test [2] is reported as 0.6 ± 0.0 μmol TE/mL X. For the same compound, the DPPH result in test [3] is given as “N/D (Activity lower than 0.05 units at a maximum assay concentration of 100 mM)”. For the same compound, the RdP result in “Reducing power” is listed as “N/D (Activity lower than 0.05 units at a maximum assay concentration of 100 mM)”. In addition, in “Chelating power”, the “Chelating power (ChP), result in words” value was “high chelating activity” and the ChP turned out to be 124.7 ± 9.8 μmol EDTAE/mL X. The ORAC result in test [4] is on record as “N/D (Activity lower than 0.05 units at a maximum assay concentration of 100 mM)”. Also, in test [5], the TBARS result is recorded as “N/D (Activity lower than 0.05 units at a maximum assay concentration of 100 mM)”.

In the case of `Cc1ccc(C(C)C)c(O)c1` [thymol], the “LOX inhibitory activity, IC50” value in test [1] is on record as 23 ± 2 μL (Compound)/L. This compound also displayed an ABTS in test [2] of 6897.1 ± 225.0 μmol TE/mL X. Further, the DPPH in test [3] is 34.9 ± 2.1 μmol TE/mL X. The RdP in the test “Reducing power” came to 3353.9 ± 133.4 μmol AAE/L X. Besides, in the test “Chelating power”, the “Chelating power (ChP), result in words” value was “do not show any ChP” and the ChP entry is recorded as “N/D (Activity lower than 0.05 units at a maximum assay concentration of 100 mM)”. The same compound gave an ORAC in test [4] of 2.1 ± 0.1 μmol TE/μL X. For the same compound, the TBARS in test [5] stood at 869.4 ± 255.2 μmol BHTE/mL X.
